Source: ChEMBL document CHEMBL2086278, “Synthesis and biological evaluation of ester prodrugs of Benzafibrate as orally active hypolipidemic agents” (Eur J Med Chem, 2012)

What was measured:
Mus musculus [1] = assay: Hypolipidemic activity in Swiss albino mouse assessed as reduction in plasma triglyceride level at 50 mg/kg, po for 8 days measured on day 9 by spectrophotometry relative to control; assay type: functional; parameters: scale not given: the % may be the effect or the level left
Outline: (§1)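 Male Swiss albino mice, 21–30 g, chow fed, acclimatised 1 week; n = 10/group. Oral gavage 50 mg/kg/day for 8 days, suspended in Tween-80 5 µL/mL in 0.5% CMC (10 mL/kg); vehicle controls. Fasted 12 h; day 9 blood taken 1 h post-dose under mild ether. Plasma (4000 rpm, 10 min) TG/TC by spectrophotometric kit; % fall vs control; mean ± SE, ANOVA with Dunnett's.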

Mus musculus [2] = assay: Hypolipidemic activity in Swiss albino mouse assessed as reduction in plasma total cholesterol level at 50 mg/kg, po for 8 days measured on day 9 by spectrophotometry relative to control; assay type: functional; parameters: scale not given: the % may be the effect or the level left; outline: as §1
[3] = Octanol-phosphate buffer partition coefficient, log P of the compound at pH 7.4 by HPLC analysis; assay type: physicochemical
Outline: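 1-Octanol and 0.2 M phosphate buffer pH 7.4, mutually pre-saturated 24 h. Compound shaken between 5 mL of each phase for 60 min at 400 rpm, 25 °C, then centrifuged at 3500 rpm for 5 min. Each phase quantified by HPLC at 254 nm. log P = log of octanol/un-ionized aqueous concentration ratio, mean of triplicate.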

[4] = Aqueous stability of the compound in 0.2 M hydrochloric acid buffer solution at pH 1 at 40 degC after 4 hrs by HPLC analysis; assay type: physicochemical; details: pH 1, 4 h
Outline: (§2)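 10 mg test compound in 10 mL buffer shaken at 400 rpm, 40 °C, 4 h. Buffers: 0.2 M HCl pH 1.0, 0.1 M citric acid pH 3.0, 0.1 M phosphate pH 5.2, 0.2 M phosphate pH 7.4, 0.1 M boric acid pH 9.0. Filtered 0.20 µm; filtrate analysed by HPLC at 254 nm (C-8 column, gradient) for bezafibrate formed / % hydrolysed.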

[5] = Aqueous stability of the compound in 0.1 M citric acid buffer at pH 3 at 40 degC after 4 hrs by HPLC analysis; assay type: physicochemical; details: pH 3, 4 h; outline: as §2
[6] = Prodrug conversion in 0.1 M phosphate buffer solution assessed as benzofibrate formation at pH 5.2 at 40 degC after 4 hrs by HPLC analysis; assay type: physicochemical; details: pH 5.2, 4 h; outline: as §2
[7] = Prodrug conversion in 0.2 M phosphate buffer solution assessed as benzofibrate formation at pH 7.4 at 40 degC after 4 hrs by HPLC analysis; details: pH 7.4, 4 h
[8] = Prodrug conversion in 0.1 M boric acid buffer solution assessed as benzofibrate formation at pH 9.0 at 40 degC after 4 hrs by HPLC analysis; details: pH 9, 4 h
Mus musculus [9] = assay: Hypolipidemic activity in Swiss albino mouse assessed as reduction in plasma total cholesterol level at 100 mg/kg, po for 8 days measured on day 9 by spectrophotometry relative to control; assay type: functional; parameters: scale not given: the % may be the effect or the level left
Outline: (§3)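 Dose-response in male Swiss albino mice (21–30 g, chow fed): oral dosing at 10, 30 or 100 mg/kg/day, vehicle Tween-80 in 0.5% CMC. Plasma triglyceride and total cholesterol measured spectrophotometrically with a commercial kit; % fall relative to untreated control.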

Mus musculus [10] = assay: Hypolipidemic activity in Swiss albino mouse assessed as reduction in plasma triglyceride level at 10 mg/kg, po for 8 days measured on day 9 by spectrophotometry relative to control; assay type: functional; parameters: scale not given: the % may be the effect or the level left; outline: as §3
Mus musculus [11] = assay: Hypolipidemic activity in Swiss albino mouse assessed as reduction in plasma triglyceride level at 30 mg/kg, po for 8 days measured on day 9 by spectrophotometry relative to control; assay type: functional; parameters: scale not given: the % may be the effect or the level left; outline: as §3
Mus musculus [12] = assay: Hypolipidemic activity in Swiss albino mouse assessed as reduction in plasma triglyceride level at 100 mg/kg, po for 8 days measured on day 9 by spectrophotometry relative to control; assay type: functional; parameters: scale not given: the % may be the effect or the level left; outline: as §3
Mus musculus [13] = assay: Hypolipidemic activity in Swiss albino mouse assessed as reduction in plasma total cholesterol level at 10 mg/kg, po for 8 days measured on day 9 by spectrophotometry relative to control; assay type: functional; parameters: scale not given: the % may be the effect or the level left; outline: as §3
Mus musculus [14] = assay: Hypolipidemic activity in Swiss albino mouse assessed as reduction in plasma total cholesterol level at 30 mg/kg, po for 8 days measured on day 9 by spectrophotometry relative to control; assay type: functional; parameters: scale not given: the % may be the effect or the level left; outline: as §3

SMILES | Activity (Mus musculus [1]) [%] | Activity (Mus musculus [2]) [%] | logD [3] | Stability [4] | Stability [5] | Drug metabolism [6] [µg/mL] | Drug metabolism [7] [µg/mL] | Drug metabolism [8] [µg/mL] | Activity (Mus musculus [9]) [%] | Activity (Mus musculus [10]) [%] | Activity (Mus musculus [11]) [%] | Activity (Mus musculus [12]) [%] | Activity (Mus musculus [13]) [%] | Activity (Mus musculus [14]) [%]
CC(C)OC(=O)OC(C)OC(=O)C(C)(C)Oc1ccc(CCNC(=O)c2ccc(Cl)cc2)cc1 (stereo not drawn) | 3.9 | -5.6 | – | – | – | – | – | – | – | – | – | – | – | –
CC(C)(C)C(=O)OCOC(=O)C(C)(C)Oc1ccc(CCNC(=O)c2ccc(Cl)cc2)cc1 | 18.8 | 3.4 | 5.1 | Stable | Stable | 1.7 | 2.2 | 0.8 | – | – | – | – | – | –
CC(=O)OC(C)OC(=O)C(C)(C)Oc1ccc(CCNC(=O)c2ccc(Cl)cc2)cc1 (stereo not drawn) | 17.2 | 4.3 | 4.5 | Stable | Stable | 0.2 | 0.9 | 6.6 | – | – | – | – | – | –
CC(C)OC(=O)OCOC(=O)C(C)(C)Oc1ccc(CCNC(=O)c2ccc(Cl)cc2)cc1 | 3 | 3 | – | – | – | – | – | – | – | – | – | – | – | –
CC(=O)OCCOC(=O)C(C)(C)Oc1ccc(CCNC(=O)c2ccc(Cl)cc2)cc1 | 9.6 | 2.4 | 3.8 | Stable | Stable | 0.7 | 1.8 | 2.5 | – | – | – | – | – | –
CC(C)(Oc1ccc(CCNC(=O)c2ccc(Cl)cc2)cc1)C(=O)OCCN1CCOCC1 | 11.8 | 3 | 5.1 | Stable | Stable | 6.3 | 6.2 | 8.8 | – | – | – | – | – | –
Cc1oc(=O)oc1COC(=O)C(C)(C)Oc1ccc(CCNC(=O)c2ccc(Cl)cc2)cc1 | 30.2 | 13 | 3.1 | Stable | Stable | 0.2 | 0.5 | 2.6 | 4 | 3.51 | 27.1 | 22.3 | 4.9 | 2
CC(C)(Oc1ccc(CCNC(=O)c2ccc(Cl)cc2)cc1)C(=O)O [BEZAFIBRATE] | 11.4 | 10.4 | 1.5 | – | – | – | – | – | – | – | – | – | – | –
